Measured values from ChEMBL document CHEMBL1129660, “Studies on 6-aminoquinolones: synthesis and antibacterial evaluation of 6-amino-8-methylquinolones” (J Med Chem, 1996).
≈ marks a conversion by molar mass, not a printed value.

Legend:
Proteus vulgaris = test: Antibacterial activity tested against Proteus vulgaris CNUR 5; type: functional
Summary of the method: (§1)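 MICs (µg/mL) determined by conventional agar dilution against a panel of eight Gram-negative and five Gram-positive reference strains.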

[1] = Geometric mean of antibacterial activity (Gram -ve bacteria) of the compound; type: functional
Summary of the method: (§2)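 Geometric means calculated from agar-dilution MICs (µg/mL), taken separately across the five Gram-positive and the eight Gram-negative panel strains.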

Enterobacter cloacae = test: Antibacterial activity tested against Enterobacter cloacae OMNFI 174; type: functional
Staphylococcus aureus [2] = test: Antibacterial activity against Staphylococcus aureus MPR 5; type: functional; summary of the method: as §1
Shigella = test: Antibacterial activity tested against Shigella enteritidis; type: functional; summary of the method: as §1
[3] = test system: Staphylococcus epidermidis; test: Antibacterial activity tested against Staphylococcus epidermidis CPHL A2; type: functional; summary of the method: as §1
Escherichia coli [4] = test: Antibacterial activity tested against Escherichia coli ATCC 8739; type: functional; summary of the method: as §1
[5] = test system: Staphylococcus epidermidis; test: Antibacterial activity tested against Staphylococcus epidermidis HCF Berset C; type: functional; summary of the method: as §1
Providencia stuartii = test: Antibacterial activity tested against Providencia stuartii CNUR 5; type: functional; summary of the method: as §1
Bacteria = test: Geometric mean of antibacterial activity (Gram +ve bacteria) of the compound; type: functional; summary of the method: as §2
Escherichia coli [6] = test: Inhibitory activity against gyrase supercoiling activity from Escherichia coli; type: functional
Summary of the method: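 Inhibition of DNA gyrase supercoiling activity, by a previously described protocol with slight modifications. IC50 derived by densitometric quantification of the supercoiled DNA peak in an agarose gel.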

Pseudomonas aeruginosa = test: Antibacterial activity tested against P. ae (Pseudomonas aeruginosa) ATCC 9027; type: functional; summary of the method: as §1
Staphylococcus aureus [7] = test: Antibacterial activity against Staphylococcus aureus ATCC 6538; type: functional; summary of the method: as §1
Escherichia coli [8] = test: Antibacterial activity tested against Escherichia coli ISF 432; type: functional; summary of the method: as §1
Enterococcus faecalis [9] = test: Antibacterial activity tested against Streptococcus faecalis LEP Br; type: functional; summary of the method: as §1
Klebsiella pneumoniae = test: Antibacterial activity tested against Klebsiella pneumoniae (Klebsiella pneumoniae) ATCC 10031; type: functional; summary of the method: as §1
Streptococcus pneumoniae [10] = test: Antibacterial activity tested against Streptococcus pneumoniae; Range is 1-2 ug/mL; type: functional
Staphylococcus aureus [11] = test: Antibacterial activity tested against Staphylococcus aureus; Range is 0.06-0.13 ug/mL; type: functional
Enterococcus faecalis [12] = test: Antibacterial activity tested against Enterococcus faecalis; Range is 0.25-0.5 ug/mL; type: functional
Enterococcus faecium [13] = test: Antibacterial activity tested against Enterococcus faecium; Range is 0.5-2 ug/mL; type: functional
Staphylococcus aureus [14] = test: Antibacterial activity tested against Staphylococcus aureus Methicillin-and Ciprofloxacin resistants; Range is 4-8 ug/mL; type: functional
Streptococcus pneumoniae [15] = test: Antibacterial activity tested against Streptococcus pneumoniae; Range is 0.5-2 ug/mL; type: functional
Staphylococcus aureus [16] = test: Antibacterial activity tested against Staphylococcus aureus Methicillin-and Ciprofloxacin resistants; Range is 4-32 ug/mL; type: functional
Enterococcus faecium [17] = test: Antibacterial activity tested against Enterococcus faecium; Range is 0.25-4 ug/mL; type: functional
Staphylococcus aureus [18] = test: Antibacterial activity tested against Staphylococcus aureus Methicillin-and Ciprofloxacin resistants; Range is 2-8 ug/mL; type: functional
Enterococcus faecium [19] = test: Antibacterial activity tested against Enterococcus faecium; type: functional
Enterococcus faecalis [20] = test: Antibacterial activity tested against Enterococcus faecalis; type: functional
Enterococcus faecium [21] = test: microbe, parasite or virus in culture
Staphylococcus aureus [22] = test: microbe, parasite or virus in culture
Enterococcus faecalis [23] = test: microbe, parasite or virus in culture
Mus musculus [24] = test: Efficacy against Septicemia caused by Staphylococcus aureus in mice by subcutaneous administration; type: functional; details: sc
Summary of the method: (§3)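 S. aureus Smith ATCC19636, overnight brain-heart infusion culture diluted in 5% mucin, given i.p. (0.5 mL) to male and female CD-1 mice (18-22 g). Single s.c. or oral dose within 10 min of infection, drug in DMSO/0.5% methocel or as suspension. 3-5 dose groups of six mice; ED50 with 95% limits by Spearman-Kärber from day-7 survival.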

Staphylococcus aureus [25] = test: microbe, parasite or virus in culture; remark: listed apart in the source
Mus musculus [26] = test: Efficacy against Septicemia caused by Staphylococcus aureus in mice by Oral administration; type: functional; summary of the method: as §3

| SMILES | MIC (Proteus vulgaris) [µg/mL] | Geometric mean [1] | MIC (Enterobacter cloacae) [µg/mL] | MIC (Staphylococcus aureus [2]) [µg/mL] | MIC (Shigella) [µg/mL] | MIC [3] [µg/mL] | MIC (Escherichia coli [4]) [µg/mL] | MIC [5] [µg/mL] | MIC (Providencia stuartii) [µg/mL] | Geometric mean (Bacteria) | IC50 (Escherichia coli [6]) [µg/mL] | MIC (Pseudomonas aeruginosa) [µg/mL] | MIC (Staphylococcus aureus [7]) [µg/mL] | MIC (Escherichia coli [8]) [µg/mL] | MIC (Enterococcus faecalis [9]) [µg/mL] | MIC (Klebsiella pneumoniae) [µg/mL] | MIC (Streptococcus pneumoniae [10]) [µg/mL] | MIC (Staphylococcus aureus [11]) [µg/mL] | MIC (Enterococcus faecalis [12]) [µg/mL] | further results |
| --- | --- | --- | --- | --- | --- | --- | --- | --- | --- | --- | --- | --- | --- | --- | --- | --- | --- | --- | --- | --- |
| Cc1c(N2CCN(C)CC2)c(N)cc2c(=O)c(C(=O)O)cn(C3CC3)c12 | 4 (≈ 11.2 µM) | 0.205 | 0.125 (≈ 0.351 µM) | 0.5 (≈ 1.4 µM) | 0.06 (≈ 0.168 µM) | 1 (≈ 2.81 µM) | 0.03 (≈ 0.0842 µM) | 1 (≈ 2.81 µM) | 2 (≈ 5.61 µM) | 1 | 3.78 (≈ 10.6 µM) | 2 (≈ 5.61 µM) | 0.5 (≈ 1.4 µM) | 0.03 (≈ 0.0842 µM) | 4 (≈ 11.2 µM) | 0.03 (≈ 0.0842 µM) |  |  |  |  |
| Cc1c(N2CCOCC2)c(N)cc2c(=O)c(C(=O)O)cn(C3CC3)c12 | 8 (≈ 23.3 µM) | 0.189 | 0.125 (≈ 0.364 µM) | 0.125 (≈ 0.364 µM) | 0.125 (≈ 0.364 µM) | 0.25 (≈ 0.728 µM) | 0.03 (≈ 0.0874 µM) | 0.125 (≈ 0.364 µM) | 0.5 (≈ 1.46 µM) | 0.218 | 5.64 (≈ 16.4 µM) | 1 (≈ 2.91 µM) | 0.125 (≈ 0.364 µM) | 0.03 (≈ 0.0874 µM) | 1 (≈ 2.91 µM) | 0.03 (≈ 0.0874 µM) | 1 (≈ 2.91 µM) | 0.06 (≈ 0.175 µM) | 0.25 (≈ 0.728 µM) | MIC (Enterococcus faecium [13]): 0.5 µg/mL (≈ 1.46 µM); MIC (Staphylococcus aureus [14]): 4 µg/mL (≈ 11.6 µM) |
| Cc1c(N2CCC(O)CC2)c(N)cc2c(=O)c(C(=O)O)cn(C3CC3)c12 | 16 (≈ 44.8 µM) | 0.495 | 0.5 (≈ 1.4 µM) | 0.125 (≈ 0.35 µM) | 0.25 (≈ 0.699 µM) | 0.06 (≈ 0.168 µM) | 1 (≈ 2.8 µM) | 0.06 (≈ 0.168 µM) | 1 (≈ 2.8 µM) | 0.106 | 5.74 (≈ 16.1 µM) | 2 (≈ 5.6 µM) | 0.06 (≈ 0.168 µM) | 0.03 (≈ 0.0839 µM) | 0.5 (≈ 1.4 µM) | 0.03 (≈ 0.0839 µM) |  | 0.06 (≈ 0.168 µM) | 0.25 (≈ 0.699 µM) | MIC (Streptococcus pneumoniae [15]): 0.5 µg/mL (≈ 1.4 µM); MIC (Staphylococcus aureus [16]): 4 µg/mL (≈ 11.2 µM); MIC (Enterococcus faecium [17]): 0.25 µg/mL (≈ 0.699 µM) |
| Cc1c(N2CCSCC2)c(N)cc2c(=O)c(C(=O)O)cn(C3CC3)c12 | 32 (≈ 89 µM) | 0.362 | 0.25 (≈ 0.696 µM) | 0.06 (≈ 0.167 µM) | 0.125 (≈ 0.348 µM) | 0.125 (≈ 0.348 µM) | 0.25 (≈ 0.696 µM) | 0.125 (≈ 0.348 µM) | 2 (≈ 5.56 µM) | 0.123 | 1.42 (≈ 3.95 µM) | 1 (≈ 2.78 µM) | 0.06 (≈ 0.167 µM) | 0.03 (≈ 0.0835 µM) | 0.5 (≈ 1.39 µM) | 0.02 (≈ 0.0556 µM) | 1 (≈ 2.78 µM) | 0.06 (≈ 0.167 µM) |  | MIC (Staphylococcus aureus [18]): 2 µg/mL (≈ 5.56 µM); MIC (Enterococcus faecium [19]): 2 µg/mL (≈ 5.56 µM); MIC (Enterococcus faecalis [20]): 0.5 µg/mL (≈ 1.39 µM) |
| O=C(O)c1cn(C2CC2)c2cc(N3CCNCC3)c(F)cc2c1=O [CIPROFLOXACIN] | 0.5 (≈ 1.51 µM) | 0.033 |  | 0.06 (≈ 0.181 µM) |  | 0.06 (≈ 0.181 µM) |  | 0.06 (≈ 0.181 µM) | 0.06 (≈ 0.181 µM) | 0.092 |  | 0.06 (≈ 0.181 µM) | 0.06 (≈ 0.181 µM) |  | 0.5 (≈ 1.51 µM) |  |  |  |  | MIC (Enterococcus faecium [21]): 1 µg/mL (≈ 3.02 µM); MIC (Staphylococcus aureus [22]): 0.13 µg/mL (≈ 0.392 µM); MIC (Enterococcus faecalis [23]): 0.5 µg/mL (≈ 1.51 µM); ED50 (Mus musculus [24]): 0.9 mg/kg; MIC (Staphylococcus aureus [25]): 4 µg/mL (≈ 12.1 µM); ED50 (Mus musculus [26]): 7 mg/kg |
